Screens as filed in PubChem BioAssay.
FGF22 binding = FGF22 (human) thermal shift binding | activity (Tm shift, normalised), % at 9.99 µM | 1.5% of 340,000 active | recombinant FGF22 thermal shift, SYPRO orange fluorescence; percent of sucrose octasulfate shift, DMSO zero | Q9HCT0;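 active means mean Tm shift, scaled 0 neutral to 100 positive control, at about 1.3% or above, every replicate too, limit read from the data; inconclusive means no clear call, values can overlap the other calls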
Target sequence (Q9HCT0 whole entry, looked up): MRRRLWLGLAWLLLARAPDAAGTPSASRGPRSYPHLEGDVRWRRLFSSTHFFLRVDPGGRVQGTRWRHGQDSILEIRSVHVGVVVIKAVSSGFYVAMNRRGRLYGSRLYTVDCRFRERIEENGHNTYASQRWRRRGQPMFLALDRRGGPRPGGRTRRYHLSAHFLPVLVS
ERAP1 inh = inhibitors of human ERAP1 aminopeptidase; Q9NZ08; recombinant ERAP1, Leu-AMC fluorescence, 60 min; inhibition, % at 10.7 µM; 0.15% of 340,000 active; AID 652197;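 active means mean replicate inhibition of at least 30%, or all replicates individually reaching that 30% level; inactive means mean below 30% and not every replicate reaching it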
rRNA inh HTS = inhibitors of bacterial rRNA selective over humanized ribosomes; E. coli WT GFP vs humanized-ribosome RFP mutants, fluorescence, 24 h; hits give low values; DMSO median 0, no signal -100; GFP signal change (wild-type ribosome), % (test concentration not listed); 1.6% of 350,000 active; AID 720706;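 active means significant combined selectivity score with lowered wild-type GFP, culture density cut under 30%, mutant RFP and density less affected; inactive means any of these conditions unmet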
PGC1a acetyl inh = PGC1a acetylation modulation, inhibitor mode. U2OS PGC1a acetylation, AlphaScreen anti-acetyl-lysine; with virally co-expressed GCN5 acetyltransferase. inhibition, % at 15.6 µM. 0.17% of 350,000 active. AID 651687;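 active means every replicate shows inhibition of at least 40%; inconclusive means mean inhibition at least 40% but some replicate below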
Env fusion inh = inhibitors of HIV Env-mediated cell fusion. 1.1% of 360,000 active. HeLa-JRFL Env/CEM21 cell fusion, luciferase. inhibition, % at 12.3 µM. AID 651610;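 active means mean replicate inhibition score of at least 50 and every replicate individually at or above 50; inconclusive means only one of the two criteria met; inactive means mean below 50 and not all replicates reaching 50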
Cneo AK release = causes C. neoformans cell lysis. adenylate kinase release luminescence, 4 h; normalised: neutral wells 0, clomiphene wells 100. lysis activity, % at 15 µM. 0.2% of 360,000 active. AID 651654;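 active means mean lysis activity across replicates of at least 80%, whatever share of replicates individually reach that level; inactive means mean lysis activity below 80%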
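Material: C. neoformans cells | Amount: Yeast cell density of 5 × 10^6 cells/mL | Medium: Fresh YPD growth medium | Dosing: Single dose | Times: Static 4 h at 37 °C with compound, 1 h detection | Detection: AK luminescence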
Large screens that a line does not name were inactive; [ ] = dose if it differs, or a comment. This is a sample that favours compounds with a hit; in the whole collection about 3.5% have one here.

CCCCCCCOC(=O)C[N+](C)(C)CCOC1CC2CCC1(C)C2(C)C (stereo unspecified)	Env fusion inh 75.1 (no result: PGC1a acetyl inh, Cneo AK release)
O=C(NCC1CCCCC1)C1(CC2CC(c3ccc(Cl)cc3)=NO2)CCNCC1 (stereo unspecified)	none
CC1=CC2C(C(O)CC3(C)C2CC(C)C32OCOC23COCO3)C2(C)C/C(=C\O)C(=O)C=C12 (stereo unspecified)	Env fusion inh 113 (no result: PGC1a acetyl inh, Cneo AK release)
Cc1ccc(CNC(=O)CN(C)S(=O)(=O)c2cccs2)cc1	none
Cc1ccc(S(=O)(=O)N(C)c2ccc3ccccc3c2)cc1	FGF22 binding 44
CCNC(=O)C1(C)CCCN(C(=O)c2ccccc2Br)C1 (stereo unspecified)	FGF22 binding 43.4 (no result: Env fusion inh)
COc1cccc(/C=N/Nc2nccnc2Cl)c1O	none (no result: Cneo AK release)
O=C(CN1CCN(Cc2ccc(Cl)cc2)CC1)N/N=C/C=C/c1ccccc1[N+](=O)[O-]	rRNA inh HTS -42 (no result: PGC1a acetyl inh, Cneo AK release)
O=C(CNC(=O)c1ccc(S(=O)(=O)N2CCCC2)cc1)N/N=C/c1ccccc1Cl	none (no result: FGF22 binding, ERAP1 inh, rRNA inh HTS)
O=C(Nc1cccc(F)c1)N[C@@H]1CC[C@H](CCNS(=O)(=O)c2cccc(Cl)c2)O[C@@H]1CO	Env fusion inh 80[16.7 µM]
O=C(CC1CC1)N[C@H]1CC[C@H](CCNS(=O)(=O)c2ccc(Cl)cc2)O[C@H]1CO	PGC1a acetyl inh 53
CCOC(=O)c1nc2c(ccc3ccccc32)cc1C	rRNA inh HTS -31
COc1ccc(NC(=O)c2ccc(-c3ccc([N+](=O)[O-])cc3)o2)cc1OC	rRNA inh HTS -42
CCC/C(=C1/c2ccccc2C(=O)N1c1ccccc1)c1ccc2[nH]ccc2c1	none
COc1ccc(C(=O)N/N=C/c2ccc(OC)c(CN3CCCc4ccccc43)c2)cc1	none (no result: FGF22 binding, ERAP1 inh, rRNA inh HTS, PGC1a acetyl inh, Env fusion inh)
O=C(Cn1c(C(F)(F)F)nc2ccccc21)N=Nc1c(O)[nH]c2ccc(Br)cc12	FGF22 binding 43.1
Oc1cccc(Nc2nc(-c3ccccc3Cl)nc3ccccc23)c1	FGF22 binding 1.6 (no result: PGC1a acetyl inh)
O=C(Nc1ccc(C(F)(F)F)cc1)Nc1ccc2c(c1)[C@@H]1C[C@H](CC(=O)N3CCc4ccccc4C3)O[C@H](CO)[C@@H]1O2	Env fusion inh 82[16.7 µM]
CC(C)CCNC(=O)NC(=O)CSc1nnc2ccccn12	none (no result: FGF22 binding, ERAP1 inh, rRNA inh HTS, Env fusion inh)
C[C@H]1CN([C@@H](C)CO)C(=O)c2c(c3ccccc3n2C)-c2ccccc2CO[C@@H]1CN(C)S(=O)(=O)c1cccc(F)c1	none
CCC(C)NC(=O)c1ccccc1SC (stereo unspecified)	none
CCc1nnc(N/N=C/c2ccccc2Cl)n1N	PGC1a acetyl inh 72 (no result: FGF22 binding, ERAP1 inh, rRNA inh HTS, Env fusion inh)
COc1ccccc1C(=O)OCc1c(-c2ccccc2)ncc2ccccc12	rRNA inh HTS -25 (no result: ERAP1 inh)
CCCCn1nc(C(=O)NCC2COc3ccccc3O2)c2ccccc2c1=O (stereo unspecified)	rRNA inh HTS -36 (no result: Env fusion inh)
O=C(NC1CCCCC1)N[C@H]1C=C[C@@H](CC(=O)N2CCOCC2)O[C@H]1CO	Cneo AK release 103.9 (no result: Env fusion inh)
COc1ccc(/C=N\N=C2/SC(CC(=O)O)C(=O)N2c2ccc(O)cc2)cc1OC (stereo unspecified)	none (no result: FGF22 binding, ERAP1 inh, rRNA inh HTS, PGC1a acetyl inh, Cneo AK release)
O=C(O)COc1ccccc1/C=N/NC(=O)c1cccc(S(=O)(=O)Nc2cccc(Cl)c2)c1	FGF22 binding 43 (no result: Cneo AK release)
O=C(N/N=C/c1cccs1)c1ccc(-n2cccc2)cc1	rRNA inh HTS -23 (no result: PGC1a acetyl inh, Cneo AK release)
O=C(CCCSc1ccccc1)Nc1nc(-c2ccccn2)cs1	none (no result: FGF22 binding, ERAP1 inh, rRNA inh HTS, Env fusion inh)
CCN(CC)CCN(C(=O)Cn1nnc(-c2ccc(C)o2)n1)C(C(=O)NC1CCCC1)c1ccc(F)cc1 (stereo unspecified)	none (no result: PGC1a acetyl inh)
COc1cccc(S(=O)(=O)N(C)C[C@@H]2OCc3ccccc3-c3c(n(C)c4ccccc34)C(=O)N([C@H](C)CO)C[C@@H]2C)c1	Env fusion inh 55.3[16.7 µM]
CSCCC(NS(=O)(=O)c1ccccc1)C(=O)OCc1cc(=O)oc2cc(O)ccc12 (stereo unspecified)	rRNA inh HTS -22 (no result: Env fusion inh)
CN(C)CC#Cc1ccc([C@H]2[C@@H](CO)N3CCCCN(C(=O)c4ccc5c(c4)OCO5)C[C@@H]23)cc1	none (no result: Env fusion inh)
COc1cc(/C=N/NC(=O)c2cccnc2)ccc1OCC(=O)Nc1ccccc1Cl	FGF22 binding 43
COc1ccccc1NC(=O)C(C)OC(=O)c1cc2ccccc2[nH]1 (stereo unspecified)	none (no result: Env fusion inh)
O=C(COC(=O)c1cccc(S(=O)(=O)N2CCN(c3ccccc3)CC2)c1)NCc1ccco1	none (no result: FGF22 binding, ERAP1 inh, rRNA inh HTS, Env fusion inh)
CCOC(=O)c1nc(C)sc1-c1ccnn1S(=O)(=O)c1cccc(Cl)c1	rRNA inh HTS -29 (no result: PGC1a acetyl inh, Cneo AK release)
CCC(=O)Nc1ccc(Cl)c(NC(=S)NC(=O)COc2ccccc2)c1	FGF22 binding 44 (no result: PGC1a acetyl inh, Cneo AK release)
CCN(CC)C(=O)C1=C(C)Nc2nc3ccccc3n2C1c1cccc(OC)c1 (stereo unspecified)	none (no result: FGF22 binding, ERAP1 inh, rRNA inh HTS, Cneo AK release)
C=CCN1C(=O)C2(NC(=O)c3ccccc3N2)c2ccccc21 (stereo unspecified)	FGF22 binding 43 (no result: Cneo AK release)
COc1ccc(-n2c(-c3ccc(Cl)cc3Cl)n[nH]c2=S)c(OC)c1	rRNA inh HTS -32
S=c1[nH]cnc2scc(-c3ccc(Cl)cc3)c12	rRNA inh HTS -51
COc1ccc2cc3c(N)nn(C(=O)c4ccc(F)cc4)c3nc2c1	Env fusion inh 63 (no result: Cneo AK release)
CCOC(=O)N1CCN(C(=O)CSc2cc(C)nc3c(-c4ccccc4OC)c(C)nn23)CC1	none (no result: FGF22 binding, ERAP1 inh, rRNA inh HTS, Env fusion inh)
O=C(Cc1ccc(Cl)cc1)Nc1ccc(S(=O)(=O)Nc2cnc3ccccc3n2)cc1	rRNA inh HTS -34 (no result: Cneo AK release)
Cc1nn2c(NCc3ccccn3)cc(C(C)(C)C)nc2c1-c1ccccc1	none
CCC(=O)c1ccc(OCC(=O)N2CCCC2)c(OC)c1	FGF22 binding 44.1 (no result: Cneo AK release)
O=C(Nc1ccc2c(c1)[C@@H]1C[C@H](CC(=O)N3CCc4ccccc4C3)O[C@H](CO)[C@@H]1O2)c1ccc2c(c1)OCO2	none
COc1ccc(Cn2cc(CN3CC(N4CCN(Cc5ccccc5F)CC4)CS3(=O)=O)nn2)cc1 (stereo unspecified)	none (no result: ERAP1 inh, PGC1a acetyl inh, Cneo AK release)
COc1ccc(C(=O)C(/C=N/O)=N/Nc2ccc(F)cc2)cc1	rRNA inh HTS -26 (no result: Cneo AK release)
CCCNC(=O)COC(=O)c1ccc(S(=O)(=O)N2CCCC2)cc1	FGF22 binding 44 (no result: Cneo AK release)
COc1cccc(S(=O)(=O)N2C[C@@H](O)COC[C@H]3O[C@H](CC(=O)N4CCN(C)CC4)CC[C@@H]32)c1	Cneo AK release 85 (no result: Env fusion inh)
CC(C)(c1cc(Cl)c(O)c(CN2CCOCC2)c1)c1cc(Cl)c(O)c(CN2CCOCC2)c1	none
C[C@@H](NC(=O)c1nc[nH]c1C(=O)N[C@H](C)c1ccccc1)c1ccccc1	none
c1ccc(COc2ccc(-c3cc4nc(NCCOc5ccccc5)ccn4n3)cc2)cc1	Env fusion inh 43
O=S1(=O)CC(N2CCN(Cc3ccccc3F)CC2)CN1Cc1cn(Cc2ccc(Cl)cc2)nn1 (stereo unspecified)	rRNA inh HTS -18.6 (no result: ERAP1 inh, PGC1a acetyl inh, Cneo AK release)
C/C(=N\S(=O)(=O)c1ccc(C)cc1)N1CCN(S(=O)(=O)c2ccccc2)C1C(C)C (stereo unspecified)	rRNA inh HTS -27 (no result: Env fusion inh)
CC(=O)Nc1cccc(C(=O)NNC(=O)c2ccc(NS(=O)(=O)c3cccs3)cc2)c1	none
O=C1C=CC(=O)c2c(O)c(N3CCN(CCO)CC3)c(Cl)c(O)c21	PGC1a acetyl inh 51 (no result: Cneo AK release)
